Hits are enriched below; roughly 2.9% of the tested compounds scored in any of these assays.
SIAE inh: inhibitors of human sialic acid acetylesterase SIAE; Q9HAT2; SIAE FP-Rh probe binding, fluorescence polarization; inhibition, % at 9.66 µM; 370,000 tested, 0.69% active; AID 1053197;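 active = inhibition above a cutoff: mean of compounds within the control limits plus 3 SD of those, cut at about 17% in these data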
Target sequence (Q9HAT2 whole entry, looked up): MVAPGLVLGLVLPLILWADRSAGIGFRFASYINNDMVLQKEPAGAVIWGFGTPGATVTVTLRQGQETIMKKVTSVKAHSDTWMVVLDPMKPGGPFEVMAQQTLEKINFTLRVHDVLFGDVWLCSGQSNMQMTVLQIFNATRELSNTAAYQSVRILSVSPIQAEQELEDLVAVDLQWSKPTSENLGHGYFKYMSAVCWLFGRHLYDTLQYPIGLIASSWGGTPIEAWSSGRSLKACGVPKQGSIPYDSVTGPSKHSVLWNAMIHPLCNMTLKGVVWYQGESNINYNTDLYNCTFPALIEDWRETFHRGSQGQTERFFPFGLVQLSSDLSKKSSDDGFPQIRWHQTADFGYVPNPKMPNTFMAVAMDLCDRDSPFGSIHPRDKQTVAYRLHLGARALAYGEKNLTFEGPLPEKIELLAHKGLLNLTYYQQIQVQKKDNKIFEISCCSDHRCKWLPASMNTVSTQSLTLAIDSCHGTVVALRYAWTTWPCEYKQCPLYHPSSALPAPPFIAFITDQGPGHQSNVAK
PRMT1 inh: PRMT1 (human) inhibition, primary screen | Q99873 | recombinant PRMT1, activity-based probe fluorescence polarization | inhibition, % at 2.79 µM | AID 652257 | 370,000 tested, 1.3% active;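 active = inhibition above about 21% made by adding two undisclosed values, limit read from the data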
ABHD4 inh: inhibits mouse alpha/beta hydrolase domain 4. 370,000 tested, 0.54% active. purified mABHD4, FP-Rh probe fluorescence polarization. inhibition, % at 8.92 µM. AID 720543;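 active = inhibition exceeding the mean over every tested compound plus 3 SD, cut at about 30% in these data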
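Test system: mABHD4 protein | Buffer or medium: HEPES pH 7.0 buffer, 150 mM NaCl, 0.01% Pluronic F-127 | Probe or stimulus: FP-Rh fluorescent activity-based probe, added after compound pre-incubation | Timing: Pre-incubation 45 min, probe exposure 60 min, at 25 °C | Technique: Fluorescence polarization, excitation 525 nm, emission 598 nm, BODIPY TMR filters | Repeats: Single well per compound (singlicate)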
ATG4B inhibitor: ATG4B (human) cysteine protease inhibition. ATG4B cleavage of LC3-PLA2, NBD-HPC fluorescence, 1 h. Q9Y4P1. 340,000 tested, 0.51% active. inhibition, % at 8.33 µM. AID 504462; in the data active = inhibition above about 40%
HTRA1 inhibitor: inhibitors of human serine peptidase HTRA1; 340,000 tested, 0.5% active; recombinant HTRA1, FP-rhodamine activity-based probe, fluorescence polarization; inhibition, % at 5.96 µM; Q92743; in the data active = inhibition above about 36%
TCR CD3 inh: inhibitors of human TCR-CD3 interaction. inhibition, % at 9.4 µM. 360,000 tested, 0.37% active. TAMRA-labeled TCR probe fluorescence, biochemical; in the data active = inhibition above about 19%;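 note: recombinant mutant TCR 2C K166C tagged with TAMRA read by polarization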
SIAE inh conf: human SIAE inhibition, confirmation; AID 1117263; 2,300 tested, 13% active; shares compounds with SIAE inh; SIAE FP-Rh activity-based probe, fluorescence polarization; inhibition, % at 9.66 µM;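 active = mean inhibition of the replicates above the hit cutoff set in the primary screen, cut at about 17% in these data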;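 note: inhibitors lower polarization as more probe stays unbound to SIAE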
Of the large screens only hits and unclear results are named; the others gave an inactive call (follow-up assays come after a bar, where shown).

CN(C)c1ccc2c(O)cc(=O)n(C)c2c1	none
O=C(CSc1nnc(COc2ccccc2)n1Cc1ccco1)Nc1ccc(OCc2ccccc2)cc1	none (no result: ATG4B inhibitor, HTRA1 inhibitor, TCR CD3 inh)
O=S1(=O)c2c(NCc3ccco3)cccc2Oc2ccccc2CN1Cc1cn(Cc2ccc(C(F)(F)F)cc2)nn1	none (no result: ATG4B inhibitor, HTRA1 inhibitor, TCR CD3 inh)
C=CCNC(=O)c1onc(CSc2ccc(OC)cc2)c1C(=O)O	SIAE inh 22 | SIAE inh conf inactive
CC(=O)Nc1ccc(NC(=O)C(C)OC(=O)COc2ccc(Nc3ccccc3)cc2)cc1 (configuration not stated)	SIAE inh 23 | SIAE inh conf inactive
C[C@H](CO)N1C[C@H](C)[C@H](CN(C)S(=O)(=O)c2cccs2)Oc2ccc(NC(=O)Nc3ccc4c(c3)OCO4)cc2CC1=O	SIAE inh 21 | SIAE inh conf inactive
COCO[C@@H]1CC(CO)=C[C@H]2OCO[C@H]21	none (no result: ATG4B inhibitor, HTRA1 inhibitor, TCR CD3 inh)
Cn1cc(CC(=O)Nc2ccc(Nc3cccnc3)cc2)c2ccccc21	SIAE inh 21 (no result: ATG4B inhibitor, HTRA1 inhibitor) | SIAE inh conf 23
Cc1cc(C)cc(N2C(=O)C3C4C=CC(C4)C3C2=O)c1 (configuration not stated)	SIAE inh 19 | SIAE inh conf inactive
Cc1cc(Cl)ccc1NC(=O)CN1CCCC1	SIAE inh 23 | SIAE inh conf inactive
CC(C)CSc1ncccc1-c1nc2ccccc2[nH]1	none (no result: ATG4B inhibitor, HTRA1 inhibitor, TCR CD3 inh)
COc1ccc(NC(=O)CSc2ccc(-c3ccco3)nn2)cc1OC	SIAE inh 18 | SIAE inh conf inactive
CC(=O)CC[C@H]1CC[C@]2(CCCN(C(=O)c3ccc4ccccc4n3)C2)O1	none (no result: ATG4B inhibitor, HTRA1 inhibitor, TCR CD3 inh)
COc1ccc(NC(=O)CSc2nncn2C)cc1OC	SIAE inh 33 | SIAE inh conf inactive
COc1cccc(CN2C(=O)c3ccccc3S2(=O)=O)c1	SIAE inh 17 | SIAE inh conf inactive
COc1ccccc1-c1nnc2n1N=C(c1ccc3c(c1)OCO3)CS2	none (no result: ATG4B inhibitor, HTRA1 inhibitor, TCR CD3 inh)
Nc1nc(C(F)(F)F)cc(=O)[nH]1	SIAE inh 21 | SIAE inh conf inactive
CCCCn1c(SCC(=O)Nc2cc(C)on2)nc2ccsc2c1=O	none
CCOc1ccc(-n2c(SCC(=O)Nc3cccc4ccccc34)nnc2-c2cccs2)cc1	none (no result: ATG4B inhibitor, HTRA1 inhibitor, TCR CD3 inh)
Cc1ccc(-n2c(N)c(C#N)c(-c3ccccc3)c(C#N)c2=O)cc1	none
CC(C)(Oc1ccc(Cl)cc1)C(=O)O/N=C(\N)c1ccncc1	SIAE inh 18 | SIAE inh conf inactive
O=C(CSc1nc(=O)n(CCCN2CCOCC2)c2c1CCC2)Nc1ccc([N+](=O)[O-])cc1	SIAE inh 18 | SIAE inh conf inactive
COc1ccc(-c2c(Cc3ccccc3)nc(NC(=O)c3ccccc3F)n2C)cc1	SIAE inh 41 (no result: ATG4B inhibitor, HTRA1 inhibitor, TCR CD3 inh) | SIAE inh conf inactive
O=C(Nc1ccc(Nc2ccccc2)cc1)c1cc([N+](=O)[O-])ccc1Cl	SIAE inh 24 | SIAE inh conf inactive
CCOC(=O)C1=C(c2ccccc2)NC(=O)NC1c1ccc(O)c(OCC)c1 (configuration not stated)	SIAE inh 19 | SIAE inh conf inactive
CC(=O)Nc1ccc(S(=O)(=O)Nc2nc3ccccc3nc2Nc2cccc(O)c2)cc1	none
O=[N+]([O-])c1ccc(NN=Cc2cccc([N+](=O)[O-])c2)cc1	none
N#C/C(=C\Nc1ccccc1O)c1nc2ccccc2o1	SIAE inh 18 | SIAE inh conf inactive
FC(F)(F)c1ccc2c(c1)NCC1CCCN21 (configuration not stated)	SIAE inh 18 | SIAE inh conf inactive
COc1ccc(CCN(Cc2cccs2)S(=O)(=O)c2ccc(C)c(C)c2)cc1OC	none (no result: ATG4B inhibitor, HTRA1 inhibitor, TCR CD3 inh)
C[C@H](CO)N1C[C@H](C)[C@H](CN(C)S(=O)(=O)c2ccccc2)Oc2ccc(NC(=O)NC3CCCCC3)cc2CC1=O	SIAE inh 30 | SIAE inh conf inactive
CC(=O)CC[C@@H]1CC[C@]2(CCCN(C(=O)C(C)(C)C)C2)O1	none (no result: ATG4B inhibitor, HTRA1 inhibitor, TCR CD3 inh)
Nn1c(SCC(=O)Nc2cccc3ccccc23)nnc1-c1cc(-c2ccc(Cl)cc2)n[nH]1	none (no result: ATG4B inhibitor, HTRA1 inhibitor, TCR CD3 inh)
CN1CCN(c2ccc3c(c2)Oc2ccccc2CN(Cc2cn(Cc4ccc(F)cc4)nn2)S3(=O)=O)CC1	none (no result: ATG4B inhibitor, HTRA1 inhibitor, TCR CD3 inh)
CCn1c2ccccc2c2cc(NC(=O)COC(=O)c3cc(Cl)cc(Cl)c3)ccc21	none (no result: ATG4B inhibitor, HTRA1 inhibitor, TCR CD3 inh)
CCNC(=S)NNC(=O)c1ccccc1Cl	none
COc1cc(/C=N/NC(=O)c2cc(-c3ccccc3)sc2N)cc(OC)c1OC	SIAE inh 31 (no result: HTRA1 inhibitor) | SIAE inh conf inactive
CC1=C2NC(N)=[N+](Cc3ccccc3)CC2n2c(=O)n(-c3ccccc3)c(=O)n2C1 (configuration not stated)	none (no result: ATG4B inhibitor, HTRA1 inhibitor, TCR CD3 inh)
O=C(N/N=C/c1c(O)ccc2ccccc12)c1[nH]ncc1Br	SIAE inh 19 | SIAE inh conf inactive
CCN(CC)CCCn1c2c(c(SCC(=O)Nc3ccccc3Cl)nc1=O)CCC2	SIAE inh 18 | SIAE inh conf inactive
COc1cccc(C=NNC(=O)CSc2nc3ccccc3[nH]2)c1O	none (no result: ATG4B inhibitor, HTRA1 inhibitor, TCR CD3 inh)
c1ccc(COc2cccc(CNCc3cccnc3)c2)cc1	none
CC(=O)OC(C(=O)NC1CCCCC1)c1ccccc1F (configuration not stated)	SIAE inh 18 | SIAE inh conf inactive
CCOC(=O)[C@@H]1CSCCS(=O)(=O)N1Cc1ccccc1	none (no result: ATG4B inhibitor, HTRA1 inhibitor, TCR CD3 inh)
COc1cccc(C(=O)N[C@H](C(=O)N2CCC[C@H]2C(=O)NCc2ccccc2)c2ccccc2)c1	none (no result: ATG4B inhibitor, HTRA1 inhibitor)
O=C(NCc1ccccn1)C(=O)NCC1OCCN1S(=O)(=O)c1ccc(F)cc1 (configuration not stated)	SIAE inh 19 | SIAE inh conf inactive
COc1ccc(-c2cc(-c3c(O)c(OC)c4occc4c3OC)[nH]n2)cc1OC	SIAE inh 19 | SIAE inh conf inactive
Cc1cccc(OCC(=O)O/N=C(\N)c2ccccn2)c1C	SIAE inh 31 | SIAE inh conf inactive
COc1ccc(/C=C/C(=O)NC(=S)Nc2cc([N+](=O)[O-])ccc2O)cc1OC	SIAE inh 18, TCR CD3 inh 50 | SIAE inh conf inactive
CCN=C1SC(CC(=O)Nc2ccc(N3CCOCC3)cc2)C(=O)N1CC (configuration not stated)	SIAE inh 19 | SIAE inh conf inactive
O=C(O)c1nn(-c2ccc(F)cc2)ccc1=O	none
CC#CCCCC(=O)Nc1ccccc1C(=O)O	SIAE inh 19 | SIAE inh conf inactive
Cc1nn(CCCC(=O)NCCc2ccccc2)c(C)c1[N+](=O)[O-]	none
CC(=O)OCC(=O)C1CCC2C3CC=C4CC(O)CCC4(C)C3CCC12C (configuration not stated)	none
CC(C)C[C@H]1COc2cccc(F)c2S(=O)(=O)N1Cc1cn(CC2CCCCC2)nn1	none (no result: ATG4B inhibitor, HTRA1 inhibitor, TCR CD3 inh)
